# Data reported in ChEMBL document CHEMBL1157313, “Metabolites from the marine-derived fungus Chromocleista sp. isolated from a deep-water sediment sample collected in the Gulf of Mexico” (2006).
# Active and inactive are the calls of the source. No cut-off for these calls is given here.
# What was measured:
# PANC-1 = assay: Cytotoxicity against human PANC1 cells at 5 ug/mL after 72 hrs by MTT assay; type: functional, cell-based
# Summary of the method: (§1)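 Cells exposed to compound at 5 µg/mL for 72 h in 96-well format; viability read spectrophotometrically with MTT.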
# Staphylococcus aureus = assay: Antibacterial activity against Staphylococcus aureus ATCC 29213 at 50 ug/mL after 18 hrs by broth microdilution technique; type: functional, organism-based
# Summary of the method: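 MIC by standard broth microdilution in cation-supplemented Mueller-Hinton broth; plates incubated 18 h at 37 °C; tested at 50 µg/mL.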
# NCI/ADR-RES = assay: Cytotoxicity against human NCI-ADR-RES cells at 5 ug/mL after 72 hrs by MTT assay; type: functional, cell-based; summary of the method: as §1
# P388 = assay: Cytotoxicity against mouse P388 cells at 5 ug/mL after 45 hrs by MTT assay; type: functional, cell-based
# Summary of the method: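 Murine leukemia cells incubated 45 h with compound at 5 µg/mL in 96-well plates; cytotoxicity read spectrophotometrically using MTT.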
# A549 = assay: Cytotoxicity against human A549 cells at 5 ug/mL after 72 hrs by MTT assay; type: functional, cell-based; summary of the method: as §1
# Candida albicans [1] = assay: Antifungal activity against Candida albicans ATCC 44506 up to 50 ug/mL after 18 hrs by broth microdilution method; type: functional, organism-based
# Summary of the method: (§2)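 MIC by standard broth microdilution with Sabouraud dextrose broth as growth medium; plates incubated 18 h at 37 °C.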
# Candida albicans [2] = assay: Antifungal activity against Candida albicans ATCC 44506 after 18 hrs by broth microdilution method; type: functional; conditions: ATCC 44506, 18 h; summary of the method: as §2
MIC (Candida albicans [2]) [µg/mL],SMILES,Activity (PANC-1),Activity (Staphylococcus aureus),Activity (NCI/ADR-RES),Activity (P388),Activity (A549),Activity (Candida albicans [1])
–,O=C1[C@H](Cc2ccccc2)NC(=O)[C@@]2(O)CCCN12,inactive,inactive,inactive,inactive,inactive,inactive
–,O=C1[C@H](Cc2ccccc2)NC(=O)[C@]2(O)CCCN12,inactive,inactive,inactive,inactive,inactive,inactive
–,O=C1N[C@@H](Cc2ccccc2)C(=O)N2CCC=C12,inactive,inactive,inactive,inactive,inactive,inactive
25,O=C1C(O)=C(c2ccc(O)cc2)[C@@H]2CCCN12,inactive,inactive,inactive,inactive,inactive,–
